Measured values taken from ChEMBL document CHEMBL6109036, “Azo derivatives of monoterpenes as anti-Helicobacter pylori agents: from synthesis to structure-based target investigation” (RSC Med Chem, 2025).
Values after ≈ are worked out from the molar mass of the structure shown.

Key:
[1] = test system: Helicobacter pylori; assay: Anti-bacterial activity against Helicobacter pylori Clinical isolate 23 measured after 72 hrs incubation by modified broth dilution method; type: functional
[2] = test system: Pseudomonas aeruginosa; assay: Anti-bacterial activity against non-lactose fermenting Pseudomonas aeruginosa ATCC 27853 measured after 24 hrs incubation by modified broth dilution method; conditions: ATCC 27853, 24 h
[3] = Cytotoxicity against human HIEC-6 cells assessed as cell viability measured after 48 hrs by MTT assay
[4] = Cytotoxicity against SV40-immortalized non-tumorigenic human GES1 cells assessed as cell viability measured after 24 hrs by Alamar blue assay; type: toxicity, cell-based
How it was run: (§1)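 GES-1 cells grown in RPMI with 10% FCS, glutamine, pen/strep and 10 mM HEPES at 37 °C, 5% CO2. Exposed to increasing concentrations for 24, 48 or 72 h. Alamar blue then added for 4 h at 37 °C and read at 540 and 630 nm. Percent reduction relative to untreated cells (100%).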

[5] = test system: Staphylococcus aureus; assay: Anti-bacterial activity against Gram-positive Staphylococcus aureus ATCC 29213 measured after 24 hrs incubation by modified broth dilution method; conditions: ATCC 29213, 24 h
[6] = test system: Helicobacter pylori; assay: Bactericidal activity against Helicobacter pylori Clinical isolate F1 measured after 72 hrs of incubation under microaerophilic conditions by modified broth dilution method; type: functional; conditions: read-out: MBC99.9
How it was run: (§2)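 H. pylori (NCTC 11637, F1, 23, F4). Wells with no visible growth in the MIC assay spotted (10 μL) onto Skirrow agar. Plates incubated 72 h at 37 °C, microaerophilic, 100% humidity. MBC = concentration killing 99.9% of the initial inoculum. Triplicate, on at least three different days.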

[7] = test system: Helicobacter pylori; assay: Bactericidal activity against Helicobacter pylori NCTC 11637 measured after 72 hrs of incubation under microaerophilic conditions by modified broth dilution method; type: functional; conditions: read-out: MBC99.9; how it was run: as §2
[8] = test system: Helicobacter pylori; assay: Bactericidal activity against Helicobacter pylori Clinical isolate 23 measured after 72 hrs of incubation under microaerophilic conditions by modified broth dilution method; type: functional; conditions: read-out: MBC99.9; how it was run: as §2
[9] = test system: Helicobacter pylori; assay: Anti-bacterial activity against Helicobacter pylori Clinical isolate F1 measured after 72 hrs incubation by modified broth dilution method; type: functional
[10] = test system: Escherichia coli; assay: Bactericidal against lactose fermenting Escherichia coli ATCC 25922 measured after 24 hrs of incubation by broth microdilution method; conditions: ATCC 25922, 24 h, read-out: MBC99.9
[11] = test system: Helicobacter pylori; assay: Bactericidal against Helicobacter pylori measured after 72 hrs of incubation under microaerophilic conditions by modified broth dilution method; type: functional; conditions: for MBC: Helicobacter pylori, read-out: MBC99.9
How it was run: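 Wells with no visible growth in the MIC assay spotted (10 μL) onto Skirrow agar. Plates incubated 72 h at 37 °C, microaerophilic, 100% humidity. Triplicate, on at least three different days.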

[12] = test system: Helicobacter pylori; assay: Anti-bacterial activity against Helicobacter pylori Clinical isolate F4 measured after 72 hrs incubation by modified broth dilution method; type: functional
[13] = test system: Helicobacter pylori; assay: Bactericidal against Helicobacter pylori Clinical isolate F4 measured after 72 hrs of incubation under microaerophilic conditions by modified broth dilution method; type: functional; conditions: read-out: MBC99.9; how it was run: as §2
[14] = test system: Helicobacter pylori; assay: Anti-bacterial activity against Helicobacter pylori NCTC 11637 measured after 72 hrs incubation by modified broth dilution method; type: functional
[15] = test system: Pseudomonas aeruginosa; assay: Bactericidal against non-lactose fermenting Pseudomonas aeruginosa ATCC 27853 measured after 24 hrs of incubation by broth microdilution method; conditions: ATCC 27853, 24 h, read-out: MBC99.9
[16] = Cytotoxicity against human HIEC-6 cells assessed as cell viability measured after 72 hrs by MTT assay
[17] = Cytotoxicity against human HIEC-6 cells assessed as cell viability measured after 24 hrs by MTT assay
[18] = test system: Escherichia coli; assay: Anti-bacterial activity against lactose fermenting Escherichia coli ATCC 25922 measured after 24 hrs incubation by modified broth dilution method; conditions: ATCC 25922, 24 h
[19] = test system: Helicobacter pylori; assay: Anti-bacterial activity against Helicobacter pylori measured after 72 hrs incubation by modified broth dilution method; type: functional
[20] = Cytotoxicity against SV40-immortalized non-tumorigenic human GES1 cells assessed as cell viability measured after 72 hrs by Alamar blue assay; type: toxicity, cell-based; how it was run: as §1
[21] = test system: Staphylococcus aureus; assay: Bactericidal against Gram-positive Staphylococcus aureus ATCC 29213 measured after 24 hrs of incubation by broth microdilution method; conditions: ATCC 29213, 24 h, read-out: MBC99.9
[22] = Cytotoxicity against SV40-immortalized non-tumorigenic human GES1 cells assessed as cell viability measured after 48 hrs by Alamar blue assay; type: toxicity, cell-based; how it was run: as §1

| SMILES | MIC [1] [µg/mL] | MBC [6] [µg/mL] | MBC [7] [µg/mL] | MBC [8] [µg/mL] | MIC [9] [µg/mL] | MBC90 [11] [µg/mL] | MIC [12] [µg/mL] | MBC [13] [µg/mL] | MIC [14] [µg/mL] | MIC50 [19] [µg/mL] | MIC90 [19] [µg/mL] | further results |
| --- | --- | --- | --- | --- | --- | --- | --- | --- | --- | --- | --- | --- |
| Cc1cc(O)c(C(C)C)cc1/N=N/c1ccc([N+](=O)[O-])cc1 | 2 (≈ 6.68 µM) | 2 (≈ 6.68 µM) | 2 (≈ 6.68 µM) | 2 (≈ 6.68 µM) | 2 (≈ 6.68 µM) | 4 (≈ 13.4 µM) | 4 (≈ 13.4 µM) | 4 (≈ 13.4 µM) | 2 (≈ 6.68 µM) | 2 (≈ 6.68 µM) | 4 (≈ 13.4 µM) | MIC [2]: > 128 µg/mL; IC50 at 48 h [3]: 7.61 µg/mL (≈ 25.4 µM); IC50 at 24 h [4]: 12.1 µg/mL (≈ 40.4 µM); MIC [5]: 2 µg/mL (≈ 6.68 µM); MBC [10]: > 128 µg/mL; MBC [15]: > 128 µg/mL; IC50 at 72 h [16]: 7.61 µg/mL (≈ 25.4 µM); IC50 at 24 h [17]: 13.6 µg/mL (≈ 45.4 µM); MIC [18]: > 128 µg/mL; IC50 at 72 h [20]: 8.44 µg/mL (≈ 28.2 µM); MBC [21]: 32 µg/mL (≈ 107 µM) |
| COc1ccc(/N=N/c2cc(C(C)C)c(OC(=O)N(C)C)cc2C)cc1 | 64 (≈ 180 µM) | > 128 | 64 (≈ 180 µM) | 128 (≈ 360 µM) | 128 (≈ 360 µM) | 128 (≈ 360 µM) | 64 (≈ 180 µM) | 64 (≈ 180 µM) | 128 (≈ 360 µM) | > 128 | 128 (≈ 360 µM) |  |
| COc1cc(C=O)cc(/N=N/c2ccc(Br)cc2)c1O | 32 (≈ 95.5 µM) | 8 (≈ 23.9 µM) | 16 (≈ 47.7 µM) | 32 (≈ 95.5 µM) | 8 (≈ 23.9 µM) | 32 (≈ 95.5 µM) | 16 (≈ 47.7 µM) | 16 (≈ 47.7 µM) | 16 (≈ 47.7 µM) | 16 (≈ 47.7 µM) | 32 (≈ 95.5 µM) |  |
| Cc1cc(OC(=O)N(C)C)c(C(C)C)cc1/N=N/c1ccc([N+](=O)[O-])cc1 | > 128 | 128 (≈ 346 µM) | 128 (≈ 346 µM) | 128 (≈ 346 µM) | 128 (≈ 346 µM) | 128 (≈ 346 µM) | 128 (≈ 346 µM) | 128 (≈ 346 µM) | > 128 | > 128 | > 128 |  |
| COc1ccc(/N=N/c2cc(C(C)C)c(OC(=S)N(C)C)cc2C)cc1 | 128 (≈ 345 µM) | > 128 | > 128 | 128 (≈ 345 µM) | 128 (≈ 345 µM) | >128 | 128 (≈ 345 µM) | 128 (≈ 345 µM) | > 128 | 128 (≈ 345 µM) | > 128 |  |
| Cc1ccc(C(C)C)c(O)c1 [THYMOL] | 128 (≈ 852 µM) | 64 (≈ 426 µM) | 128 (≈ 852 µM) | 128 (≈ 852 µM) | 64 (≈ 426 µM) |  | 64 (≈ 426 µM) | 64 (≈ 426 µM) | 128 (≈ 852 µM) | 64 (≈ 426 µM) | 128 (≈ 852 µM) | MBC [11]: 128 µg/mL (≈ 852 µM) |
| COc1cc(C=O)cc(/N=N/c2ccc(C#N)cc2)c1O | 8 (≈ 28.4 µM) | 4 (≈ 14.2 µM) | 16 (≈ 56.9 µM) | 8 (≈ 28.4 µM) | 4 (≈ 14.2 µM) | 16 (≈ 56.9 µM) | 8 (≈ 28.4 µM) | 8 (≈ 28.4 µM) | 8 (≈ 28.4 µM) | 8 (≈ 28.4 µM) | 8 (≈ 28.4 µM) |  |
| COc1ccc(/N=N/c2cc(C(C)C)c(O)cc2C)cc1 | 4 (≈ 14.1 µM) | 4 (≈ 14.1 µM) | 4 (≈ 14.1 µM) | 4 (≈ 14.1 µM) | 4 (≈ 14.1 µM) | 4 (≈ 14.1 µM) | 2 (≈ 7.03 µM) | 2 (≈ 7.03 µM) | 4 (≈ 14.1 µM) | 4 (≈ 14.1 µM) | 4 (≈ 14.1 µM) |  |
| Cc1ncc([N+](=O)[O-])n1CCO [METRONIDAZOLE] | 1 (≈ 5.84 µM) | 2 (≈ 11.7 µM) | 256 (≈ 1500 µM) | 1 (≈ 5.84 µM) | 2 (≈ 11.7 µM) | 256 (≈ 1500 µM) | 32 (≈ 187 µM) | 32 (≈ 187 µM) | 256 (≈ 1500 µM) | 2 (≈ 11.7 µM) | 256 (≈ 1500 µM) |  |
| C=CCc1cc(/N=N/c2ccc3c(c2)OCO3)c(O)c(OC)c1 | > 128 | > 128 | 128 (≈ 410 µM) | > 128 | > 128 | >128 | > 128 | > 128 | 128 (≈ 410 µM) | > 128 | > 128 |  |
| Cc1cc(O)c(C(C)C)cc1/N=N/c1ccccc1Cl | 4 (≈ 13.9 µM) | 4 (≈ 13.9 µM) | 4 (≈ 13.9 µM) | 8 (≈ 27.7 µM) | 4 (≈ 13.9 µM) | 8 (≈ 27.7 µM) | 4 (≈ 13.9 µM) | 4 (≈ 13.9 µM) | 4 (≈ 13.9 µM) | 4 (≈ 13.9 µM) | 4 (≈ 13.9 µM) |  |
| COc1cc(C=O)cc(/N=N/c2ccc(Cl)c(Cl)c2)c1O | 64 (≈ 197 µM) | 64 (≈ 197 µM) | 128 (≈ 394 µM) | 128 (≈ 394 µM) | 64 (≈ 197 µM) | 128 (≈ 394 µM) | 128 (≈ 394 µM) | 128 (≈ 394 µM) | 128 (≈ 394 µM) | 64 (≈ 197 µM) | 128 (≈ 394 µM) |  |
| C=CCc1cc(/N=N/c2ccc(Cl)cc2Cl)c(O)c(OC)c1 | > 128 | > 128 | 128 (≈ 380 µM) | > 128 | > 128 | >128 | > 128 | > 128 | 128 (≈ 380 µM) | > 128 | > 128 |  |
| COc1cc(C=O)ccc1O [VANILLIN] | > 128 | > 128 | > 128 | > 128 | > 128 |  | 128 (≈ 841 µM) | 128 (≈ 841 µM) | > 128 | > 128 | > 128 | MBC [11]: > 128 µg/mL |
| Cc1ccc(C(C)C)c(/N=N/c2ccc([N+](=O)[O-])cc2)c1O | 2 (≈ 6.68 µM) | 4 (≈ 13.4 µM) | 2 (≈ 6.68 µM) | 2 (≈ 6.68 µM) | 2 (≈ 6.68 µM) | 4 (≈ 13.4 µM) | 4 (≈ 13.4 µM) | 4 (≈ 13.4 µM) | 2 (≈ 6.68 µM) | 2 (≈ 6.68 µM) | 4 (≈ 13.4 µM) | MIC [2]: > 128 µg/mL; IC50 at 48 h [3]: 13.4 µg/mL (≈ 44.7 µM); IC50 at 24 h [4]: 15 µg/mL (≈ 50.1 µM); MIC [5]: 2 µg/mL (≈ 6.68 µM); IC50 at 48 h [22]: 12.1 µg/mL (≈ 40.4 µM); MBC [10]: > 128 µg/mL; MBC [15]: > 128 µg/mL; IC50 at 72 h [16]: 13.3 µg/mL (≈ 44.3 µM); IC50 at 24 h [17]: 15.1 µg/mL (≈ 50.3 µM); MIC [18]: > 128 µg/mL; IC50 at 72 h [20]: 12 µg/mL (≈ 40.2 µM); MBC [21]: 32 µg/mL (≈ 107 µM) |
